Data published in ChEMBL document CHEMBL4400543, “Identification and Characterization of AES-135, a Hydroxamic Acid-Based HDAC Inhibitor That Prolongs Survival in an Orthotopic Mouse Model of Pancreatic Cancer” (J Med Chem, 2019).

Experiments:
Histone deacetylase 3 = Histone deacetylase 3 (Homo sapiens, UniProt O15379); test: Inhibition of recombinant human HDAC3 expressed in SF9 baculoviral system using FAM-labeled acetylated peptide as substrate by EMSA
Outline: (§1)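 Full-length recombinant human enzyme from an Sf9 baculovirus system, in 100 mM HEPES pH 7.5 with 25 mM KCl, 0.1% BSA, 0.01% Triton X-100 and 1% DMSO. Final enzyme was 0.5 nM for HDAC3, 60 nM for HDAC6 and 5.0 nM for HDAC8. FAM-acetylated peptide was 1 μM. The read-out was product/(substrate+product) by microfluidic mobility shift, with inhibition set against DMSO and no-enzyme controls (quadruplicate). Compounds were tested at 12 threefold-spaced concentrations, and IC50 came from a four-parameter sigmoid fit.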

[1] = target: T1, Protein deacetylase HDAC6 (Homo sapiens, UniProt Q9UBN7); test: Inhibition of recombinant human HDAC6 expressed in SF9 baculoviral system using FAM-labeled acetylated peptide as substrate by EMSA; outline: as §1
T1 sequence (Q9UBN7 whole entry): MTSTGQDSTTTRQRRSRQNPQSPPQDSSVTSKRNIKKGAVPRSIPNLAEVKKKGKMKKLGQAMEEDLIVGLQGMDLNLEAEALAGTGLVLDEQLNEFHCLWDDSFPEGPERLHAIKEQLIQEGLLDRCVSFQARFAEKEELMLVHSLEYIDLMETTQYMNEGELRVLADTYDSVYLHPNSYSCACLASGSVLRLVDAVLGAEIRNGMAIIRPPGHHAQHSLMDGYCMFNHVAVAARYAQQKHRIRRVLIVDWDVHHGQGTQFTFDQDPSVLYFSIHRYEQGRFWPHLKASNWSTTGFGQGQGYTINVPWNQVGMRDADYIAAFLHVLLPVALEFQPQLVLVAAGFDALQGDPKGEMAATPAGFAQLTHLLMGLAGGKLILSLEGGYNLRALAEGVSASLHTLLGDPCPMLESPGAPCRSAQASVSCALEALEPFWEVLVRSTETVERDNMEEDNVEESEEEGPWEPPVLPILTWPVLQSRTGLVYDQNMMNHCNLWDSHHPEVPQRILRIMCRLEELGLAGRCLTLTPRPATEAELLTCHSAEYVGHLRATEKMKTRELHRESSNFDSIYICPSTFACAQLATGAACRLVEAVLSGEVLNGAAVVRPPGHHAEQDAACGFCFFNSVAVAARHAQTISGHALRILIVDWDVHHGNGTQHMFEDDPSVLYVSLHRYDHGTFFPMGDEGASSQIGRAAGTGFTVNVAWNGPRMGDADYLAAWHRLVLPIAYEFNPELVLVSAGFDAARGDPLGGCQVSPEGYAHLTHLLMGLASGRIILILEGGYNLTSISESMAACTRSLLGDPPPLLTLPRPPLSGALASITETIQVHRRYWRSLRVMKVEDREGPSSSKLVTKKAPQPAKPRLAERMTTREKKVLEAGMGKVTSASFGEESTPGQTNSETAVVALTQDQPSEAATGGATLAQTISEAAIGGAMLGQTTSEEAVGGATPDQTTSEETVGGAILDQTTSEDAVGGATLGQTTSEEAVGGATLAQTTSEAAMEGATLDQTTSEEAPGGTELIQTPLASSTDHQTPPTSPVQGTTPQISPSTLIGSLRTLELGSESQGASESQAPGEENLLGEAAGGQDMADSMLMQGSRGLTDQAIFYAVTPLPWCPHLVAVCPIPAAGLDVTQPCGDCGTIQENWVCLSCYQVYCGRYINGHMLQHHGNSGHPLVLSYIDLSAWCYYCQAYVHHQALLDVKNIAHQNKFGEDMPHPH

Histone deacetylase 8 = target: T2, Histone deacetylase 8 (Homo sapiens, UniProt Q9BY41); test: Inhibition of recombinant human HDAC8 expressed in SF9 baculoviral system using FAM-labeled acetylated peptide as substrate by EMSA; outline: as §1
T2 sequence (Q9BY41 whole entry): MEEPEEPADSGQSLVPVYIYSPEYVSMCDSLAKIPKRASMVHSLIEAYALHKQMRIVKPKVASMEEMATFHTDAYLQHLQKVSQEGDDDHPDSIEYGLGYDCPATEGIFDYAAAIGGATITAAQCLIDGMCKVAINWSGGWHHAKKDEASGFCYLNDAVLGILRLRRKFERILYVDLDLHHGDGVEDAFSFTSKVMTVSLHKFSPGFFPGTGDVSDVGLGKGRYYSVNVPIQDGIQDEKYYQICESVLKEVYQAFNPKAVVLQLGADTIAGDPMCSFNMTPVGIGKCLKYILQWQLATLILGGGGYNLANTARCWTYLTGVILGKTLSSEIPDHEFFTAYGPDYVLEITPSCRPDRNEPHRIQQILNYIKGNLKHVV

Histone deacetylase 11 = target: T3, Histone deacetylase 11 (Homo sapiens, UniProt Q96DB2); test: Inhibition of recombinant human HDAC11 expressed in SF9 baculoviral system using FAM-labeled acetylated peptide as substrate by EMSA
T3 sequence (Q96DB2 whole entry): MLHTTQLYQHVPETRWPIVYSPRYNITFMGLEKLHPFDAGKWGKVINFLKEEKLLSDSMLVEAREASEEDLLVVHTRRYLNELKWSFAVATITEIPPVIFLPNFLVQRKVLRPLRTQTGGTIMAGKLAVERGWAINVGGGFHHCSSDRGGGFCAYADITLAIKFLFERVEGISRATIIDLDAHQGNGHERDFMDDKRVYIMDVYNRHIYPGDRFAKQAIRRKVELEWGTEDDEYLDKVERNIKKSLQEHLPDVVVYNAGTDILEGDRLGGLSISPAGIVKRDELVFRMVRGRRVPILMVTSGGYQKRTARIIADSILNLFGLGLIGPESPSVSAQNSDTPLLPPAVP
Outline: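 Full-length human HDAC11 (Sf9-expressed), 10 nM final, in 100 mM HEPES pH 7.5, 25 mM KCl, 0.1% BSA, 0.01% Triton X-100, 1% DMSO. FAM-acetylated peptide substrate at 100 μM, mobility-shift read-out. Product/(substrate + product) converted to % inhibition. IC50 from a four-parameter fit; dose-response spans 12 threefold dilutions from 30.0 μM.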

[2] = Half life in ICR/CD1 mouse hepatocytes at 1 uM up to 120 mins by LC-MS/MS analysis; type: ADME, cell-based, Hepatocyte; conditions: 2 h
[3] = Intrinsic clearance in ICR/CD1 mouse hepatocytes assessed per million cells at 1 uM up to 120 mins by LC-MS/MS analysis; type: ADME, cell-based, Hepatocyte; conditions: 2 h
[4] = Cytotoxicity against mouse KPC monolayer cells assessed as reduction in tumor spheroid intensity after 72 hrs by Alamar Blue assay; type: functional, cell-based
Outline: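 Monolayer proliferation of STR-authenticated, mycoplasma-checked patient-derived PDAC lines and mouse KPC cells. Plated at 2000 cells/well, treated 72 h, read by alamarBlue. At least triplicate, n = 3–5.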

Histone deacetylase 3, sequence (O15379 whole entry): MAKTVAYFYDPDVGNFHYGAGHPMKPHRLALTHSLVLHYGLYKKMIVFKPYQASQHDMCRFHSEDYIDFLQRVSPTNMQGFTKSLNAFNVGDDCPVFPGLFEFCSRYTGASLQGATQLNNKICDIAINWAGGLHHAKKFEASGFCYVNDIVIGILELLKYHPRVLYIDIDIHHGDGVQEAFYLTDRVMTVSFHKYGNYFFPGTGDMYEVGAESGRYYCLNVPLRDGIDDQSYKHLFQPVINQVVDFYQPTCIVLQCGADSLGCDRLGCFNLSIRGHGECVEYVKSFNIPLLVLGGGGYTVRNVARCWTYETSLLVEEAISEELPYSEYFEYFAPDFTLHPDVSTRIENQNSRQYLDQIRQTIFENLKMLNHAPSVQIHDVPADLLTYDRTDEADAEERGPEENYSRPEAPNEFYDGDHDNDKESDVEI

| IC50 (Histone deacetylase 3) | IC50 [1] | IC50 (Histone deacetylase 8) | IC50 (Histone deacetylase 11) | t1/2 [2] | CLH [3] | Compound | IC50 [4] |
| --- | --- | --- | --- | --- | --- | --- | --- |
| > 1000 nM | 151 nM | > 1000 nM | 346 nM | – | – | O=C(NO)c1ccc(N(Cc2ccc(C(F)(F)F)cc2)C(=O)CN(Cc2ccccc2C(F)(F)F)S(=O)(=O)c2ccc(F)cc2F)cc1 | – |
| > 1000 nM | 289 nM | > 1000 nM | 288 nM | – | – | CC(C)(C)c1ccc(CN(C(=O)CN(Cc2ccccc2C(F)(F)F)S(=O)(=O)c2ccc(F)cc2F)c2ccc(C(=O)NO)cc2)cc1 | – |
| > 1000 nM | 230 nM | > 1000 nM | 253 nM | – | – | CC(C)(C)c1ccc(CN(C(=O)CN(Cc2ccccc2C(F)(F)F)S(=O)(=O)c2ccc(F)cc2)c2ccc(C(=O)NO)cc2)cc1 | – |
| > 1000 nM | 86 nM | > 1000 nM | 191 nM | 37.1 min | 37.4 µL/min | O=C(NO)c1ccc(N(Cc2ccc(C(F)(F)F)cc2)C(=O)CN(Cc2c(F)c(F)c(F)c(F)c2F)S(=O)(=O)c2ccc(F)cc2)cc1 | – |
| > 1000 nM | 93 nM | > 1000 nM | 304 nM | – | – | O=C(NO)c1ccc(N(Cc2ccc(C(F)(F)F)cc2)C(=O)CN(Cc2ccccc2C(F)(F)F)S(=O)(=O)c2ccc(F)cc2)cc1 | – |
| – | – | – | – | – | – | Cc1[nH]c2ccccc2c1CCNCc1ccc(/C=C/C(=O)NO)cc1 [PANOBINOSTAT] | 8500 nM |
| > 1000 nM | 362 nM | > 1000 nM | 254 nM | – | – | CC(C)(C)c1ccc(CN(C(=O)CN(Cc2ccccc2C(F)(F)F)S(=O)(=O)c2ccc(F)c(F)c2)c2ccc(C(=O)NO)cc2)cc1 | – |
| > 1000 nM | 188 nM | > 1000 nM | 396 nM | – | – | O=C(NO)c1ccc(N(Cc2ccc(C(F)(F)F)cc2)C(=O)CN(Cc2ccccc2C(F)(F)F)S(=O)(=O)c2ccc(F)c(F)c2)cc1 | – |
